A value given as a limit tells only on which side of the number the result lay.

The values below come from ChEMBL document CHEMBL3352149, “Promiscuity and selectivity in covalent enzyme inhibition: a systematic study of electrophilic fragments” (J Med Chem, 2014).

Assay [1] relates to Escherichia coli. Kind of assay: Inhibition of Escherichia coli MetAP at 25 uM after 20 mins by HPLC analysis. Put shortly:
(§1)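 Endpoint assay. Enzyme (50 nM) was preincubated with 25 μM compound for 20 min at 37 °C in 50 mM Tris pH 7.5, 100 mM NaCl, 100 μM CoCl2, 0.075% BSA. MGMM substrate (400 μM) was then added for 15 min (human MetAP-1) or 20 min (E. coli MetAP). Reactions were stopped with TFA. GMM product was quantified by RP-HPLC, UV 214 nm. Triplicate.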

Assay [2] deals with Methionine aminopeptidase 1 (Homo sapiens) (UniProt P53582). The experiment in a line: Inhibition of human MetAP at 25 uM after 20 mins by HPLC analysis. The gist of the method: as §1
In assay [3] the test system is Escherichia coli. Kind of assay: Inhibition of wild-type Escherichia coli MurA compound preincubated for 10 mins before substrate addition at 25 uM measured after 15 mins by LC-MS method.
The subject of assay [4] is Escherichia coli. The experiment in a line: Inhibition of wild-type Escherichia coli MurB compound preincubated for 10 mins before substrate addition at 25 uM measured after 15 mins by LC-MS method. The gist of the method: (§2)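 E. coli wild-type enzyme (4 nM) was preincubated with 25 μM compound for 10 min at 37 °C. Enzymatically generated nucleotide-sugar substrate (~200 μM) plus ATP (~200 μM), or NADPH 200 μM for MurB, was added for 10 min. Reactions were started with amino-acid cosubstrate (MurC–F) or EP-UNAG (MurB), run 15 min at 37 °C, and quenched with formic acid. Product was measured by negative-ESI LC-MS EIC peak area. MgCl2: MurC 10, MurD/E 2, MurF 5 mM; MurB had 5 mM KCl. All in 50 mM NH4HCO3, 0.07% BSA, 1% DMSO; triplicate.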

Assay [5] concerns Escherichia coli. The experiment in a line: Inhibition of wild-type Escherichia coli MurC compound preincubated for 10 mins before substrate addition at 25 uM measured after 15 mins by LC-MS method. Put shortly:
as §2

The test system of assay [6] is Escherichia coli. Kind of assay: Inhibition of wild-type Escherichia coli MurD compound preincubated for 10 mins before substrate addition at 25 uM measured after 15 mins by LC-MS method. The gist of the method: as §2
The test system of assay [7] is Escherichia coli. Kind of assay: Inhibition of wild-type Escherichia coli MurE compound preincubated for 10 mins before substrate addition at 25 uM measured after 15 mins by LC-MS method. The gist of the method:
as §2

Assay [8] concerns Escherichia coli. The experiment in a line: Inhibition of wild-type Escherichia coli MurF compound preincubated for 10 mins before substrate addition at 25 uM measured after 15 mins by LC-MS method. Put shortly: as §2
The nature of assay [9]: GSH reactivity of the compound assessed as adducts formation by RP-HPLC analysis. The gist of the method:
(§3)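 Fresh aqueous glutathione (10 mM solution) was added to 50 mM Tris-maleate buffer, pH 7.5. The reaction was started with compound from 10 mM DMSO stock (final 250 μM). Mixtures were followed by reversed-phase HPLC on an ODS column with a gradient to 100% B; rate constants are given in l·mol⁻¹·s⁻¹.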

The nature of assay [10]: GSH reactivity of the compound assessed as adducts formation meaured over 3 hrs by RP-HPLC analysis. Put shortly:
as §3

For assay [11], the target named is Genome polyprotein (dengue virus type 2) (UniProt P12823). The experiment in a line: Inhibition of Dengue virus serotype 2 NS2B-NS3 protease at 50 uM.
Assay [12] deals with Genome polyprotein (West Nile virus) (UniProt P06935). Kind of assay: Inhibition of West Nile virus NS2B-NS3 protease at 50 uM.
Genome polyprotein (West Nile virus), sequence (P06935 whole entry): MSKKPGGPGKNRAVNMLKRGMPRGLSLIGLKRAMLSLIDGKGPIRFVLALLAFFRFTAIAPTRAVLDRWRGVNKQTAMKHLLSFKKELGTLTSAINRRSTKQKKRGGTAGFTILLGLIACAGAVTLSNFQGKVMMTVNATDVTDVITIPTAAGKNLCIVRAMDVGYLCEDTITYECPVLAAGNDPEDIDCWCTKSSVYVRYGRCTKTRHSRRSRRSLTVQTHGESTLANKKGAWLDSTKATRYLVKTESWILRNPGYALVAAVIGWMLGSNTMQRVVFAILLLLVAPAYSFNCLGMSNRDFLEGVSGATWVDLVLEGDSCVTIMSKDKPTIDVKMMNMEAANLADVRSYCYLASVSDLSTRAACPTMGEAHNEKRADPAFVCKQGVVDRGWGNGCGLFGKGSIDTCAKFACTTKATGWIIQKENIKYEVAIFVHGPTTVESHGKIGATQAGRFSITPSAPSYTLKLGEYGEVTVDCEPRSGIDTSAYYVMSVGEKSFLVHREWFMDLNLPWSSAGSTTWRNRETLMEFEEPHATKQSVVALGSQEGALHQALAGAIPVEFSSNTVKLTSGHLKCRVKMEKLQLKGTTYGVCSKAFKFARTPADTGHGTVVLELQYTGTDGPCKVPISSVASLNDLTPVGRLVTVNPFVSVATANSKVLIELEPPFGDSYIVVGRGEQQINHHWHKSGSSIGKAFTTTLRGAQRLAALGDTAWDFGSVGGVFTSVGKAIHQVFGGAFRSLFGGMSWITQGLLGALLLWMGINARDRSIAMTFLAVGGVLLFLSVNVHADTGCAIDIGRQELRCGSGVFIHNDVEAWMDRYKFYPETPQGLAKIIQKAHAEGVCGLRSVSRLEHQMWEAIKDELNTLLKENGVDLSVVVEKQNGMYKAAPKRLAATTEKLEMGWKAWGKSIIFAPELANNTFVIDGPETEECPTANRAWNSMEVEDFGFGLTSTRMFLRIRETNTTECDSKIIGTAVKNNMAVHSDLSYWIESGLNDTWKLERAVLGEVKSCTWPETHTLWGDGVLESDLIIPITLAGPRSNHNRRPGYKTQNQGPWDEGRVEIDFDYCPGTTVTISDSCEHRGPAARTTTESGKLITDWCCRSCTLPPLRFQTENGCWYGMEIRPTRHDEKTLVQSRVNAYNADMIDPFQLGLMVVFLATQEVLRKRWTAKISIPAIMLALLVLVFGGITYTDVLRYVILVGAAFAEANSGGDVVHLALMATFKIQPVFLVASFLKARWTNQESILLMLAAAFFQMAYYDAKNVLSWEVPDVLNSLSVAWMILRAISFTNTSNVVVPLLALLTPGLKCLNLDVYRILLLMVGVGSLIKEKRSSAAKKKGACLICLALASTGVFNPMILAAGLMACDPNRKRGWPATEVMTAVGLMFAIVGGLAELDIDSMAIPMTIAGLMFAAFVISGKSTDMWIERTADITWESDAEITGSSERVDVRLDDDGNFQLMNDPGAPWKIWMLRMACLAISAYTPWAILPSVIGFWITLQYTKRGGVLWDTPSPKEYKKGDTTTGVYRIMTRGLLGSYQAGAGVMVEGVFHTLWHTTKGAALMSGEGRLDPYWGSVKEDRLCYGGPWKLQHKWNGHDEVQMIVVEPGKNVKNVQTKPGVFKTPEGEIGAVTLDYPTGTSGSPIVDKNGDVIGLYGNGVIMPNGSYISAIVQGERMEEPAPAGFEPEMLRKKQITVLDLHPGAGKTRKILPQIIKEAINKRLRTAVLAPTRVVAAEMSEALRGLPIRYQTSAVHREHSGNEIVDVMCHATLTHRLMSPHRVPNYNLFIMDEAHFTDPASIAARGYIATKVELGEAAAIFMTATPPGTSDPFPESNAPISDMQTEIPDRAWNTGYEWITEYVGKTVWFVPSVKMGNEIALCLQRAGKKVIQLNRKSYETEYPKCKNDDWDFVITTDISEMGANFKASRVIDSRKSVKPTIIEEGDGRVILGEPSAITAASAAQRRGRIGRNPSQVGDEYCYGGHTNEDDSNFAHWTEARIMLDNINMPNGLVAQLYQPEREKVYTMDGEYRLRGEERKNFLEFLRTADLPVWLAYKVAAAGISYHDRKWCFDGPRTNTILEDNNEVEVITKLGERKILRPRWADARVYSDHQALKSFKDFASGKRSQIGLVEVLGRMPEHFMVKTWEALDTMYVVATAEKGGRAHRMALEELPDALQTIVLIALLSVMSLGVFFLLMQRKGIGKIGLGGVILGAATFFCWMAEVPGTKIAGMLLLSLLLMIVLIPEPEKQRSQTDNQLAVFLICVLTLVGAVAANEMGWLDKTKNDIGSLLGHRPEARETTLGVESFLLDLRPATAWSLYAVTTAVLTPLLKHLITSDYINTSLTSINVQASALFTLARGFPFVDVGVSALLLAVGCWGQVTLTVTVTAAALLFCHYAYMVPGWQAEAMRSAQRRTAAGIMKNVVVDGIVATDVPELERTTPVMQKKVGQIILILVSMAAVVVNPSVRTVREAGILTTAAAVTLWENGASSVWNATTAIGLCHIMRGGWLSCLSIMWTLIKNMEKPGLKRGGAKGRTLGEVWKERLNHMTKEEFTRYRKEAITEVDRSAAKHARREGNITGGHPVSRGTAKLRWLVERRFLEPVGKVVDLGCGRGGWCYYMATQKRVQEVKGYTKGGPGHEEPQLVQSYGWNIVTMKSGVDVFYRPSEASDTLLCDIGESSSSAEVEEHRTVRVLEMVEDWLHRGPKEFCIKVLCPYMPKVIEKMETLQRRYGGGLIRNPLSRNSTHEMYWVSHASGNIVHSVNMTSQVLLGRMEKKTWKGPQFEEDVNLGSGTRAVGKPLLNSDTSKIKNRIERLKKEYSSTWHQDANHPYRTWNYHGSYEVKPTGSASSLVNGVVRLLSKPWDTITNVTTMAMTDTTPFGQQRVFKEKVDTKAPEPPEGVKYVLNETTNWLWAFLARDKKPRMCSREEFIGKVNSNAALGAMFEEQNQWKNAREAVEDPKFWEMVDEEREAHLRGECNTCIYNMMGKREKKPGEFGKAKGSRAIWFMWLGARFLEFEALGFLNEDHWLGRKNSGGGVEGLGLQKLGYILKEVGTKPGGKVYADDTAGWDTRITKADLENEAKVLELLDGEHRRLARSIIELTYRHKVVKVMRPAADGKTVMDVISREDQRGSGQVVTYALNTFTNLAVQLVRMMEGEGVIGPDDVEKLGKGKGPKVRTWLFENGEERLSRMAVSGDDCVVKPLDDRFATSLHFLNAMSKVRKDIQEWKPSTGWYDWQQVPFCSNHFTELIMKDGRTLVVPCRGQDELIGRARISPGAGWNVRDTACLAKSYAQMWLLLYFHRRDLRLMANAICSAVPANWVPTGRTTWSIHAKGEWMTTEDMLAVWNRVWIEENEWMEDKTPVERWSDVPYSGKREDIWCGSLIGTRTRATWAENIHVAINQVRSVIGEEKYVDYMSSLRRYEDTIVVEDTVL
Assay [13] concerns the target Prothrombin (Bos taurus) (UniProt P00735). Kind of assay: Inhibition of Bovine thrombin using Boc-Val-Pro-Arg-AMC as substrate compound preincubated at 25 uM for 15 mins by fluorescence assay. Put shortly:
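Bovine thrombin (final 10 nM) was preincubated 15 min with 25 μM compound in 50 mM Tris-HCl pH 7.5, 150 mM NaCl, 0.05% Tween 20. The reaction was started with Boc-Val-Pro-Arg-AMC (50 μM final). Fluorescence (ex 355/em 460 nm) was monitored continuously for 10 min; activity taken as slope (RFU/s). Triplicate.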

Assay [14] relates to HeLa. The experiment in a line: Cytotoxicity against human HeLa cells assessed as reduction in cell viability after 24 hrs by CellTiter-Blue assay. The format is cell-based. The gist of the method: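 HeLa cells seeded in triplicate at 5×10^3 cells/well and grown 24 h at 37 °C/5% CO2. Compounds at varying concentrations were added as a 2x stock in phenol-red-free DMEM with FBS, penicillin/streptomycin, sodium pyruvate and L-glutamine, then left 24 h. Medium was replaced with CellTiter-Blue medium for 3 h. A570/A610 was read after background subtraction, as % of untreated controls; EC50 derived.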

As to `C=CC(=O)Nc1ccc(C)cc1`, the inhibition in assay [1], in [2], in assay [3], in assay [4], in assay [5] and in assay [6] was under 15% throughout. For the same compound, the inhibition in assay [7], in [8], in [11], in assay [12] and in assay [13] was under 15% throughout. In addition, the Activity in assay [9] is under 0.1 L/mol/s; in assay [10], under 5%.
As for `N#CCNC(=O)c1ccccc1`, the inhibition in assay [1] was under 15%; in assay [2] it was under 15%; in assay [3], under 15%; in [4], 17%; in [5], under 15%; in assay [6] it was under 15%. Further, the inhibition is under 15% in [7]; under 15% in [8]; under 15% in assay [11]; 23% in [12]; under 15% in assay [13]. For the same compound, the Activity in assay [9] was under 0.1 L/mol/s. Moreover, in [14], the EC50 was over 100 µM.
For the compound `C=CC(=O)Nc1ccc([N+](=O)[O-])cc1`, the inhibition in [1], in [2], in assay [3], in [4], in assay [5] and in assay [6] was under 15% throughout. For the same compound, the inhibition in assay [7], in assay [8], in assay [11], in assay [12] and in assay [13] was under 15% throughout. The Activity in assay [9] is under 0.1 L/mol/s; in assay [10], under 5%.
On to `CCCCNC(=O)CCl`, for which the inhibition in assay [1], in assay [2], in assay [3], in assay [4], in assay [5] and in assay [6] was under 15% throughout. For the same compound, the inhibition in assay [7] is 15%; in assay [8], under 15%; in [11], under 15%; in assay [12], under 15%; in assay [13], under 15%. In [9], the Activity was under 0.1 L/mol/s. The EC50 in assay [14] was over 100 µM.
As to `C=CC(=O)Nc1ccc(F)cc1`, the inhibition in assay [1], in assay [2], in assay [3], in [4], in assay [5] and in assay [6] was under 15% throughout. Moreover, the inhibition in assay [7], in assay [8], in assay [11], in [12] and in [13] was under 15% each time. Further, the Activity in [9] was under 0.1 L/mol/s; in assay [10], under 5%.
Regarding `CCCCNC(=O)CC#N`, the inhibition in [1], in assay [2], in assay [3], in [4], in [5] and in assay [6] was under 15% throughout. The inhibition in [7], in assay [8], in assay [11], in assay [12] and in assay [13] was under 15% each time. Moreover, the Activity in assay [9] was under 0.1 L/mol/s. The concentration giving a half-maximal response (EC50) in [14] is over 100 µM.
For `C=CCNCCCC`, the inhibition is under 15% in [1]; under 15% in assay [2]; under 15% in assay [3]; 19% in assay [4]; under 15% in assay [5]; under 15% in assay [6]. Also, the inhibition in assay [7], in assay [8], in assay [11], in [12] and in [13] was under 15% each time. The Activity in assay [9] was under 0.1 L/mol/s. The EC50 in assay [14] was over 100 µM.
Regarding `C=CCNc1ccccc1`, the inhibition in assay [1] is under 15%; in assay [2], 22%; in assay [3] it was 16%; in assay [4] it was under 15%; in assay [5] it was under 15%; in [6] it was under 15%. Also, the inhibition in assay [7], in [8], in assay [11], in assay [12] and in assay [13] was under 15% in each case. In [9], the Activity is under 0.1 L/mol/s. For the same compound, the EC50 in [14] was over 100 µM.
As for `N#CCNC(=O)/C=C/c1ccccc1`, the inhibition in assay [1] is under 15%; in [2], under 15%; in assay [3], under 15%; in [4], under 15%; in assay [5], under 15%; in [6], under 17%. Further, the inhibition was under 15% in [7]; under 15% in [8]; 17% in assay [11]; 18% in assay [12]; under 15% in [13]. Besides, the Activity in assay [9] was under 0.1 L/mol/s. Also, the EC50 in [14] was over 100 µM.
Consider `C=CCNC1CCCC1`, for which the inhibition in assay [1] is under 15%; in assay [2], under 15%; in assay [3], under 15%; in assay [4], 17%; in [5], under 15%; in assay [6] it was under 15%. In addition, the inhibition in assay [7], in assay [8], in [11], in assay [12] and in assay [13] was under 15% throughout. Also, the Activity in assay [9] is under 0.1 L/mol/s.
Take `N#CCC(=O)NC1CCCC1`: the inhibition in assay [1], in [2], in [3], in assay [4], in assay [5] and in assay [6] was under 15% in each case. For the same compound, the inhibition was 16% in [7]; under 15% in [8]; under 15% in [11]; under 15% in assay [12]; under 15% in assay [13]. Also, the Activity in assay [9] is under 0.1 L/mol/s.
Regarding `COc1ccc(NC(=O)CC#N)cc1`, the inhibition in [1], in assay [2], in assay [3], in [4], in assay [5] and in assay [6] was under 15% in each case. Moreover, the inhibition in assay [7] is 15%; in [8], under 15%; in [11] it was under 15%; in assay [12] it was 16%; in assay [13] it was under 15%. In addition, the Activity in assay [9] was under 0.1 L/mol/s.
Consider `O=C(Nc1ccc([N+](=O)[O-])cc1)n1ccnc1`, for which the inhibition in assay [1], in [2], in assay [3], in assay [4], in [5] and in assay [6] was under 15% throughout. Also, the inhibition in [7], in assay [8], in assay [11], in [12] and in [13] was under 15% in each case. Besides, in assay [9], the Activity is under 0.1 L/mol/s.
As for `CNC(=O)CC#N`, the inhibition in assay [1], in assay [2], in assay [3], in [4], in [5] and in [6] was under 15% in each case. For the same compound, the inhibition in assay [7], in assay [8], in assay [11], in assay [12] and in assay [13] was under 15% each time. Further, the Activity in assay [9] was under 0.1 L/mol/s.
